How the values were obtained:
[1] = Inhibitory activity against proteolytic release of C5a in activated human serum was determined; format: functional
Summary of the method: (§1)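 Human serum (73% of final volume) equilibrated with a range of compound concentrations dissolved in 0.10 M HEPES, 0.15 M NaCl, pH 7.4. Serum then activated with heat-aggregated IgG, and C5a[desArg] and C3a[desArg] quantified. Fractional inhibition taken relative to the no-compound sample and to the background level without aggregated IgG. n = 3 (one compound n = 2).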

Homo sapiens = species: Homo sapiens; assay: Ability to inhibit complement-mediated erythrocyte lysis (hemolysis) in human serum; format: functional, organism-based
Summary of the method: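 Antibody-sensitized sheep erythrocytes incubated with compound and diluted human serum, 60 min at 37 °C. Cells pelleted by centrifugation; released hemoglobin read at 410 nm in supernatant. Each sample paired with a serum-free control for complement-independent lysis, which was subtracted. Fractional inhibition taken relative to the no-compound sample.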

Oryctolagus cuniculus = species: Oryctolagus cuniculus; assay: Ability to inhibit lysis of rabbit erythrocytes by the alternative complement pathway was determined; format: functional, organism-based
Summary of the method: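 Alternative-pathway hemolysis of rabbit erythrocytes. Cells incubated with compound and human serum for 60 min at 37 °C. Supernatant hemoglobin read at 410 nm after centrifugation. Serum-free background was subtracted and inhibition taken relative to the no-compound sample.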

[2] = Inhibitory activity against proteolytic release of C3a in activated human serum was determined; format: functional; summary of the method: as §1

Row | SMILES | IC50 [1] | IC50 (Homo sapiens) | IC50 (Oryctolagus cuniculus) | IC50 [2]
1 | O=C(O)c1ccc(O)cc1O [2,4-DIHYDROXYBENZOIC ACID] | 22000 µM |  |  | 
2 | COc1cc(C(=O)O)cc(O)c1CC1=CCCCC1 |  | 820 µM | 3500 µM | 
3 | COc1ccc(C(=O)O)c(O)c1CC1=CCCCC1 |  | 2100 µM |  | 
4 | C[C@@H]1CCC2C(C)(C)[C@H](O)[C@H](O)C[C@]2(C)C12Cc1c(O)cc(C(=O)O)c(C=O)c1O2 (stereo partly drawn) | 3000 µM | 570 µM | 330 µM | 
5 | O=C(O)c1ccc(O)c2c1OC1(CCCCC1)C2 |  | 3000 µM |  | 
6 | COc1cc2c(c3c1CC1(CCCCC1)O3)C(=O)OC2 | 1300 µM |  |  | 700 µM
7 | COc1cc(C(=O)O)c(C=O)c2c1CC1(CCCCC1)O2 | 500 µM | 160 µM | 730 µM | 
8 | COc1cc(C(=O)O)cc2c1CC1(CCCCC1)O2 |  | 530 µM | 2200 µM | 
9 | COc1ccc(C(=O)O)c2c1CC1(CCCCC1)O2 | 5000 µM | 1300 µM | 2200 µM | 22000 µM
10 | O=C(O)c1ccccc1O [SALICYLIC ACID] | 21000 µM |  |  | 
11 | COc1cc(C=O)c(C(=O)O)c2c1CC1(CCCCC1)O2 |  | 1700 µM | 1900 µM | 
12 | COc1ccc(C=O)c2c1CC1(CCCCC1)O2 | 8000 µM |  |  | 13000 µM
13 | O=C(O)c1cc(O)c2c(c1)OC1(CCCCC1)C2 |  | 1500 µM | 3800 µM | 
14 | COc1cc(C(=O)O)c(C(=O)O)c2c1CC1(CCCCC1)O2 |  | 800 µM | 1200 µM | 

Source: ChEMBL document CHEMBL1145810, “Synthesis and complement inhibitory activity of B/C/D-ring analogues of the fungal metabolite 6,7-diformyl-3',4',4a',5',6',7',8',8a'-octahydro-4,6',7'-trihydroxy- 2',5',5',8a'-tetramethylspiro[1'(2'H)-naphthalene-2(3H)-benzofuran]” (J Med Chem, 2003)
